The source of these data is ChEMBL document CHEMBL4316609, “Chemical synthesis and functional characterization of a new class of ceramide analogues as anti-cancer agents” (Bioorg Med Chem, 2019).

As usually defined, the IC50 is the concentration at which inhibition is half-maximal. Read a high IC50 as weaker potency in that assay.

Holding throughout (format): functional, cell-based
Assay [1] relates to HepG2. Put plainly: Cytotoxicity against human HepG2 cells measured after 48 hrs by MTT assay. As to conditions: HepG2, 48 h. Put shortly: (§1)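 Seeded at 7x10^3 cells/well and allowed 24 h to attach. Compounds added at final 0 to 200 μM and incubated 48 h. Viability read by MTT. IC50 taken as the concentration giving 50% growth inhibition; mean ± SD, N = 4.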
Assay [2] deals with A-431. In words: Cytotoxicity against human A431 cells measured after 48 hrs by MTT assay. As to conditions: A-431, 48 h. Put shortly: as §1
The nature of assay [3]: Cytotoxicity against human SA cells measured after 48 hrs by MTT assay. As to conditions: +SA cell. Put shortly: as §1
On the technique in general: Tetrazolium assays rely on reduction of a dye to a coloured formazan, in cell work by metabolically active cells.

Assay [4] has as its system MCF7. Put plainly: Cytotoxicity against human MCF7 cells measured after 48 hrs by MTT assay. As to conditions: MCF7, 48 h. Put shortly: as §1
The test system of assay [5] is SiHa. In words: Cytotoxicity against human SiHa cells measured after 48 hrs by MTT assay. Put shortly: as §1
In assay [6] the test system is SW-620. In words: Cytotoxicity against human SW620 cells measured after 48 hrs by MTT assay. As to conditions: SW-620, 48 h. In short, it runs like this: as §1

Each structure is given as a SMILES string.

Turning to `CCCCCCCCCCCCCCNC(=O)[C@@H](NC(=O)c1cccs1)[C@@H](C)O`, the IC50 in assay [1] turned out to be 88.4 µM; in assay [2] it was 26.4 µM; in assay [3] it was 21.2 µM; in assay [4], 36.1 µM; in assay [5] it was 63 µM; in assay [6] it was 78.4 µM.

On to `CCCCCCCCCCCCCCCCCCNC(=O)[C@@H](NC(=O)c1cc2ccccc2[nH]1)[C@@H](C)O`, for which the IC50 in assay [1] is 89.4 µM; in assay [2], 81 µM; in assay [3] it was 35.6 µM; in assay [4], 35.6 µM; in assay [5], 29.6 µM; in assay [6] it was 23.6 µM.

In the case of `CCCCCCCCCCCCCCCCCCNC(=O)[C@@H](NS(=O)(=O)c1ccc(C)cc1)[C@@H](C)O`, the IC50 is 75.8 µM in assay [1]; 34 µM in assay [2]; 47.9 µM in assay [3]; 60.1 µM in assay [4]; 29.8 µM in assay [5]; 32.5 µM in assay [6].

For the compound `CCCCCCCCCCCCCCNC(=O)[C@@H](NC(=O)c1nccc2ccccc12)[C@@H](C)O`, the IC50 in assay [1] turned out to be 28.6 µM; in assay [2], 23 µM; in assay [3], 24.4 µM; in assay [4] it was 22.8 µM; in assay [5], 21.6 µM; in assay [6], 30.4 µM.

For `CCCCCCCCNC(=O)[C@@H](NC(=O)/C=C/c1ccccc1)[C@@H](C)O`, the IC50 in assay [1] was 55.6 µM; in assay [2], 36 µM; in assay [3] it was 25.6 µM; in assay [4], 35.1 µM; in assay [5], 41.4 µM; in assay [6] it was 61.4 µM.

Regarding `CCCCCCCCCCCCCCNC(=O)[C@@H](NC(=O)c1cc2ccccc2o1)[C@@H](C)O`, the IC50 in assay [1] came out at 23.4 µM; in assay [2], 20.1 µM; in assay [3], 9.61 µM; in assay [4] it was 23.4 µM; in assay [5] it was 14.2 µM; in assay [6], 26.7 µM.

Regarding `CCCCCCCCCCCCCCCCCCNC(=O)[C@@H](NS(=O)(=O)c1ccc2ccccc2c1)[C@@H](C)O`, the IC50 in assay [1] came out at 19.8 µM; in assay [2], 23.7 µM; in assay [3] it was 21.2 µM; in assay [4] it was 27.8 µM; in assay [5] it was 19.9 µM; in assay [6] it was 24.6 µM.

Take `CCCCCCCCNC(=O)[C@@H](NC(=O)c1nccc2ccccc12)[C@@H](C)O`: the IC50 came out at 88.2 µM in assay [1]; 26.9 µM in assay [2]; 22.9 µM in assay [3]; 63.2 µM in assay [4]; 66 µM in assay [5]; 67.8 µM in assay [6].

Consider `CCCCCCCCCCCCNC(=O)[C@@H](NC(=O)Cc1c[nH]c2ccccc12)[C@@H](C)O`, for which the IC50 in assay [1] worked out at 22.6 µM; in assay [2], 23.4 µM; in assay [3], 20 µM; in assay [4], 15.5 µM; in assay [5], 13.6 µM; in assay [6] it was 22 µM.

As to `CCCCCCCCCCCCCCCCCCNC(=O)[C@@H](N)[C@@H](C)O`, the IC50 was 44.5 µM in assay [1]; 21.3 µM in assay [2]; greater than 200 µM in assay [3]; 27.4 µM in assay [4]; 39.5 µM in assay [5]; 21.4 µM in assay [6].

For the compound `CCCCCCCCCCCCNC(=O)[C@@H](NS(=O)(=O)c1cccs1)[C@@H](C)O`, the IC50 in assay [1] was determined as 25.9 µM; in assay [2] it was 22 µM; in assay [3] it was 20.1 µM; in assay [4], 19.1 µM; in assay [5], 30.9 µM; in assay [6] it was 27.9 µM.

Turning to `CCCCCCCCCCCCCCNC(=O)[C@@H](NC(=O)c1cc2ccccc2[nH]1)[C@@H](C)O`, the IC50 in assay [1] came to 10.5 µM; in assay [2], 12.2 µM; in assay [3], 12.1 µM; in assay [4], 15.1 µM; in assay [5], 14.2 µM; in assay [6], 15.2 µM.

As to `CCCCCCCCCCCCCCNC(=O)[C@@H](NS(=O)(=O)c1cccs1)[C@@H](C)O`, the IC50 in assay [1] came to 21.6 µM; in assay [2] it was 22 µM; in assay [3], 11.6 µM; in assay [4], 18.7 µM; in assay [5], 20.4 µM; in assay [6], 18.4 µM.
